According to ChEMBL document CHEMBL1165965, “Synthesis and structure-activity relationships of 1,2,3,4-tetrahydropyrido[2,3-b]pyrazines as potent and selective inhibitors of the anaplastic lymphoma kinase” (Bioorg Med Chem, 2010):

Assays:
[1] = target: T1, Serine/threonine-protein kinase NLK (Homo sapiens) (UniProt Q9UBE8); test: Inhibition of NLK at 1 uM
T1 sequence (whole entry): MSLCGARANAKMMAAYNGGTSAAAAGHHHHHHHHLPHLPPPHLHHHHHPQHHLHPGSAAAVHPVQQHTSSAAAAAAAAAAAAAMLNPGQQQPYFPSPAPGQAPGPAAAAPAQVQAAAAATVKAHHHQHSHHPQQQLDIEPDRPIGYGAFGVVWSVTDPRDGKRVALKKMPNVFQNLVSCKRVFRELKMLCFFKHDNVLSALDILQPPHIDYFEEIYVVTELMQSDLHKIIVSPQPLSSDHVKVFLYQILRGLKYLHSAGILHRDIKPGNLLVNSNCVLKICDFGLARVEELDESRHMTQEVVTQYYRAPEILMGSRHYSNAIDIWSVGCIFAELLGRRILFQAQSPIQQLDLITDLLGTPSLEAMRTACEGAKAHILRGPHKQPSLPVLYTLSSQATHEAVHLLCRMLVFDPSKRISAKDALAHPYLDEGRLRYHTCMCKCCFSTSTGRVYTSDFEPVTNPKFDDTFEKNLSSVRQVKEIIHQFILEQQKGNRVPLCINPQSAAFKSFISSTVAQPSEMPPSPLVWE

[2] = target: T2, Tyrosine-protein kinase ZAP-70 (Homo sapiens) (UniProt P43403); test: Inhibition of ZAP70 at 1 uM
T2 sequence (whole entry): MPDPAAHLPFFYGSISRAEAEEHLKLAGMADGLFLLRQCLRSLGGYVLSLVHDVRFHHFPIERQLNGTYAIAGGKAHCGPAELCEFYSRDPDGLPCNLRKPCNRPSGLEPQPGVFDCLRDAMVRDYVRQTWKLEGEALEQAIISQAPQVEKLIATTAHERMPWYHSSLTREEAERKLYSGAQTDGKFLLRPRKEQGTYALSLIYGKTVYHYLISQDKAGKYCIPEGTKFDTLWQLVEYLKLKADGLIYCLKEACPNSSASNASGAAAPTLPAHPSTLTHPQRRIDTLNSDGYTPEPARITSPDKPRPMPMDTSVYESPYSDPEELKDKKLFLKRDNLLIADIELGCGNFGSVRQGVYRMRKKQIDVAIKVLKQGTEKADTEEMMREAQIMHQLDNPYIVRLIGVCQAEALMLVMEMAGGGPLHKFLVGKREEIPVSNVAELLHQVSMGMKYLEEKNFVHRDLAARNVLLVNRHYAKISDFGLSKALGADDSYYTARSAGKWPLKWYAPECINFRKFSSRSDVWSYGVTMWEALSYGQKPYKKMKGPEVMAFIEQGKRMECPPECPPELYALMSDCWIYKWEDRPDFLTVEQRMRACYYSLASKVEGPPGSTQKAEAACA

[3] = target: T3, 3-phosphoinositide-dependent protein kinase 1 (Homo sapiens) (UniProt O15530); test: Inhibition of PDPK1 at 1 uM
T3 sequence (whole entry): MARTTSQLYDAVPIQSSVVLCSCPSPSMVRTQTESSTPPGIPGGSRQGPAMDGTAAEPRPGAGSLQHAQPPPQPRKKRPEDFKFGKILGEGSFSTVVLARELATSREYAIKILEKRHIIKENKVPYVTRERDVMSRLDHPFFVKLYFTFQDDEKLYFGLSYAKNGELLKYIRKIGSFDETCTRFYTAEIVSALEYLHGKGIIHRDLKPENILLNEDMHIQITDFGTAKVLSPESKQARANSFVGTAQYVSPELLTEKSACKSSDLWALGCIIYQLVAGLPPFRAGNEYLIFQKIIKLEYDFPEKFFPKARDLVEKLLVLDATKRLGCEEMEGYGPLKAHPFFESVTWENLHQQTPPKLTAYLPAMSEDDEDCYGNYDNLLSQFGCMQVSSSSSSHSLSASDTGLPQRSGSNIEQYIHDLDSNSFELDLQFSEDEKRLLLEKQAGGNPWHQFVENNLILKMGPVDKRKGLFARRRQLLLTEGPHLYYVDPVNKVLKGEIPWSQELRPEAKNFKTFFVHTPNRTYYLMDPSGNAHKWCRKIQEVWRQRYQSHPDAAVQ

[4] = target: T4, Ephrin type-B receptor 2 (Homo sapiens) (UniProt P29323); test: Inhibition of EPHB2 at 1 uM
T4 sequence (whole entry): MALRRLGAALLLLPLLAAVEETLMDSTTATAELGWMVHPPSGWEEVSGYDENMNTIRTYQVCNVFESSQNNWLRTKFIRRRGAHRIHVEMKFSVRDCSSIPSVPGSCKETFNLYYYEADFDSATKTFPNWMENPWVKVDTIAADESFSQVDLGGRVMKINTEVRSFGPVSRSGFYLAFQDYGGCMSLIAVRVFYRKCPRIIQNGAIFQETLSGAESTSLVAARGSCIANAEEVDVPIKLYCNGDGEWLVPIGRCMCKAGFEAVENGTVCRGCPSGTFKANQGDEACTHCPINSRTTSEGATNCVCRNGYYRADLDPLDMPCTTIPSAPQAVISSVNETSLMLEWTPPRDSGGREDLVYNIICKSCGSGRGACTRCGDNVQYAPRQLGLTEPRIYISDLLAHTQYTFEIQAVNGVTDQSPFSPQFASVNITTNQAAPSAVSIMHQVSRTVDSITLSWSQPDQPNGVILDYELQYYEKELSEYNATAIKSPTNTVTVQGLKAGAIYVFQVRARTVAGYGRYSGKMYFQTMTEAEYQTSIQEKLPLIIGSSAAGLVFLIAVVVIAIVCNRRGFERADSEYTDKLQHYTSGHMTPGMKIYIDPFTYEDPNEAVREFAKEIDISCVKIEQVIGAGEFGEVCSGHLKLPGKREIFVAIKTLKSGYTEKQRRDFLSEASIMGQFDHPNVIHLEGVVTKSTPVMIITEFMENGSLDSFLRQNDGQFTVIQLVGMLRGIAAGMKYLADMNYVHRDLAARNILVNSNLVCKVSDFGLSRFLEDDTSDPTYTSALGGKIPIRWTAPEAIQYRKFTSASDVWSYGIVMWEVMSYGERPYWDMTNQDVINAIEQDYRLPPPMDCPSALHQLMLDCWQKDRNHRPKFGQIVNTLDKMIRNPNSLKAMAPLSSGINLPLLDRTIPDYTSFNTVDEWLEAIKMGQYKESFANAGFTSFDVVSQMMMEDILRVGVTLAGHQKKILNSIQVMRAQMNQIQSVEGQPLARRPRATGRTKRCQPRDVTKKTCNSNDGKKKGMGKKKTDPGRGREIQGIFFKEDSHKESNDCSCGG
How it was run: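 Single-concentration screen using Ambit Bioscience KINOMEscan technology across a panel of 250–400 kinases. Per-kinase inhibition from this screen was summarized as S(90), the fraction of kinases inhibited by more than 90%.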

[5] = target: Mitogen-activated protein kinase kinase kinase 11 (Homo sapiens) (UniProt Q16584); test: Inhibition of MLK3 at 1 uM
Sequence of Mitogen-activated protein kinase kinase kinase 11 (Homo sapiens) (Q16584 whole entry, looked up): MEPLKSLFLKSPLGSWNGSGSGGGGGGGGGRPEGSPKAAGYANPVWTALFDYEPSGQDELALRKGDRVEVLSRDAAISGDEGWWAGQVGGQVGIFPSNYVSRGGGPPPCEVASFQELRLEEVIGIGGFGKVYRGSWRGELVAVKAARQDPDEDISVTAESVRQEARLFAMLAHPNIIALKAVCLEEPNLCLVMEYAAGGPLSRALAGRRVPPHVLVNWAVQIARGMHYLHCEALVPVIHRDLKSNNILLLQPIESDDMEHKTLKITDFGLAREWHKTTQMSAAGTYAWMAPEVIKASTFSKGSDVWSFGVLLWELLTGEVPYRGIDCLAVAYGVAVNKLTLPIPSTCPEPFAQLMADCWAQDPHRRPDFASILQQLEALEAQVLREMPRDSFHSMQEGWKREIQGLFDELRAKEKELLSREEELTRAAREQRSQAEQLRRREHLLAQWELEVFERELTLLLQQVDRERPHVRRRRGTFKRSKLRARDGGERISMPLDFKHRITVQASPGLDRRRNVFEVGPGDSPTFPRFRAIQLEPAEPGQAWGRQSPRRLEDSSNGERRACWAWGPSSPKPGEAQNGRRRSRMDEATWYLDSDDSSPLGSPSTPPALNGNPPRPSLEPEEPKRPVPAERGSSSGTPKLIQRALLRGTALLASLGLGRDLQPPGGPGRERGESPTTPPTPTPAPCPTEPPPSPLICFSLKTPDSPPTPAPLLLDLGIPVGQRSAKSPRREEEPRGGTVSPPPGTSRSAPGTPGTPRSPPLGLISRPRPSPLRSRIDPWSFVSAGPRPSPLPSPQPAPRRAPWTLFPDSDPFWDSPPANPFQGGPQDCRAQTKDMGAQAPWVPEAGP
How it was run: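 Kinase-panel screen using KINOMEscan technology, with 250–400 kinases per panel. Each compound was tested at a single concentration, and inhibition of each kinase was recorded. Selectivity was summarised as S(90), the fraction of kinases inhibited by more than 90%.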

[6] = target: Ribosomal protein S6 kinase alpha-4 (Homo sapiens) (UniProt O75676); test: Inhibition of RPS6KA4 C-terminal domain2 at 1 uM
Sequence of Ribosomal protein S6 kinase alpha-4 (Homo sapiens) (O75676 whole entry, looked up, the tested form may be a part): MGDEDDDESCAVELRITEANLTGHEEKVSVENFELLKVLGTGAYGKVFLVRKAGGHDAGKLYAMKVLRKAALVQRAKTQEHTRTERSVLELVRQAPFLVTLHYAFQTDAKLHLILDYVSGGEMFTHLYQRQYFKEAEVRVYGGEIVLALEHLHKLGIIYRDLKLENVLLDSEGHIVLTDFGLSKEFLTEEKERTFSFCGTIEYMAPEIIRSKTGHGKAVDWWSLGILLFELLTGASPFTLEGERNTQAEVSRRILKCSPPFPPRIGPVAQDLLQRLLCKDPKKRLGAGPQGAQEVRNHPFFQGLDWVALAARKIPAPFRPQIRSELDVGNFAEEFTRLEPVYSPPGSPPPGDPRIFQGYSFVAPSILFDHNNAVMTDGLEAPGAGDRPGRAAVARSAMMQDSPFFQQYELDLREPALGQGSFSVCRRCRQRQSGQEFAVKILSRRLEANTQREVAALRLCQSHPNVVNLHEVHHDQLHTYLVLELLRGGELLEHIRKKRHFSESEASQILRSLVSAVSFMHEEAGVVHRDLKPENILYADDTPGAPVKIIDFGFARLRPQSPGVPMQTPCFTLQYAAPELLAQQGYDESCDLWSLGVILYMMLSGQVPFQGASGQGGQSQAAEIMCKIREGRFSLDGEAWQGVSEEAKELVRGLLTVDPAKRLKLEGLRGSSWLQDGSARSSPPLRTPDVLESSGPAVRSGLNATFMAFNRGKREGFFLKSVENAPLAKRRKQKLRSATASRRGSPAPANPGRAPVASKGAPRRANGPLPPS

Measured: inhibition

CN1CCN(c2ccc(-c3cnc4c(c3)N(Cc3cc(Cl)ccc3Cl)CCN4)cn2)CC1
< 50%: [1] | [2] | [3] | [4] | [5] | [6]

CN1CCN(c2ccc(-c3cnc4c(c3)N(Cc3cc(Cl)ccc3C(F)(F)F)CCN4)cn2)CC1
< 50%: [1] | [2] | [3] | [4] | [5] | [6]

CN1CCN(c2ccc(-c3cnc4c(c3)N(Cc3c(F)ccc(F)c3Cl)CCN4)cn2)CC1
< 50%: [1] | [2] | [3] | [4] | [5] | [6]

O=C(c1ccc(-c2cnc3c(c2)N(Cc2cc(Cl)ccc2C(F)(F)F)CCN3)cc1)N1CCC(N2CCCC2)CC1
< 50%: [1] | [2] | [3] | [4] | [5]

COC1CCN(C(=O)c2ccc(-c3cnc4c(c3)N(Cc3cc(Cl)ccc3C(F)(F)F)CCN4)cc2)CC1
< 50%: [1] | [2] | [3] | [4] | [5]

FC(F)(F)c1ccc(Cl)cc1CN1CCNc2ncc(-c3ccnc(N4CCNCC4)c3)cc21
< 50%: [1] | [2] | [3] | [4] | [5] | [6]

CN1CCN(c2ccc(-c3cnc4c(c3)N(Cc3cc(F)ccc3F)CCN4)cn2)CC1
< 50%: [1] | [2] | [3] | [4] | [5] | [6]

O=C(c1ccc(-c2cnc3c(c2)N(Cc2cc(Cl)ccc2C(F)(F)F)CCN3)cc1)N1CCCCC1
< 50%: [1] | [2] | [3] | [4] | [5]

CC(=O)N1CCN(c2cc(-c3cnc4c(c3)N(Cc3cc(Cl)ccc3C(F)(F)F)CCN4)ccn2)CC1
< 50%: [1] | [2] | [3] | [4] | [5] | [6]

O=C(O)c1ccc(-c2cnc3c(c2)N(Cc2cc(Cl)ccc2C(F)(F)F)CCN3)cc1
< 50%: [1] | [2] | [3] | [4] | [5]
